According to ChEMBL document CHEMBL3271935, “Synthesis and biological activity of some broad-spectrum N-acylphenyglycine cephalosporins” (1977):
≈ marks a conversion by molar mass, not a printed value.

How the values were obtained:
[1] = test system: Staphylococcus aureus; assay: Antibacterial activity against penicillin G resistant Staphylococcus aureus HH 127 assessed as growth inhibition by two-fold agar dilution method; format: functional
In short: (§1)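 Twofold agar dilution on Trypticase soy agar buffered to pH 6.0. MIC reported in μg/mL.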

[2] = test system: Escherichia coli; assay: Antibacterial activity against Escherichia coli 12140 assessed as growth inhibition by two-fold agar dilution method; format: functional
In short: (§2)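 MIC (μg/mL) by twofold agar dilution on Trypticase soy agar buffered to pH 6.0.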

[3] = test system: Klebsiella pneumoniae; assay: Antibacterial activity against Klebsiella pneumoniae 4200 assessed as growth inhibition by two-fold agar dilution method; format: functional; in short: as §2
[4] = test system: Salmonella paratyphi; assay: Antibacterial activity against Salmonella paratyphi ATCC 12176 assessed as growth inhibition by two-fold agar dilution method; format: functional, Salmonella enterica subsp. enterica serovar Paratyphi A; settings: Salmonella enterica; in short: as §1
[5] = test system: Klebsiella aerogenes; assay: Antibacterial activity against Enterobacter aerogenes ATCC 13048 assessed as growth inhibition by two-fold agar dilution method; format: functional; in short: as §2
[6] = test system: Morganella morganii; assay: Antibacterial activity against indole positive Proteus morganii 179 assessed as growth inhibition by two-fold agar dilution method; format: functional; in short: as §2
[7] = test system: Pseudomonas aeruginosa; assay: Antibacterial activity against Pseudomonas aeruginosa HH 63 assessed as growth inhibition by two-fold agar dilution method; format: functional; in short: as §2
[8] = test system: Escherichia coli; assay: Antibacterial activity against Escherichia coli 12140 infected in sc dosed mouse administered at 1 to 5 hrs measured for 3 days; format: functional; settings: Escherichia coli, 12140, sc; read-out: PD50
In short: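 Mice infected intraperitoneally with about 2×10^3 organisms per mouse of E. coli 12140 culture diluted in 5% hog gastric mucin, giving uniformly lethal infection. Fourfold dilutions given subcutaneously in equally divided portions at 1 and 5 h postinfection, five groups per compound. Survivors observed 3 days. PD50 is total dose (mg/kg) protecting 50%, calculated by Litchfield–Wilcoxon method.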

[9] = test system: Pseudomonas aeruginosa; assay: Antibacterial activity against Pseudomonas aeruginosa 1504 assessed as growth inhibition; format: functional
In short: (§3)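 Broth MIC by the standard microtiter technique in unbuffered Mueller-Hinton broth.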

[10] = test system: Pseudomonas aeruginosa; assay: Antibacterial activity against Pseudomonas aeruginosa 1042 assessed as growth inhibition; format: functional; in short: as §3
[11] = test system: Pseudomonas aeruginosa; assay: Antibacterial activity against Pseudomonas aeruginosa 219 assessed as growth inhibition; format: functional; in short: as §3
[12] = test system: Pseudomonas aeruginosa; assay: Antibacterial activity against Pseudomonas aeruginosa 647 assessed as growth inhibition; format: functional; in short: as §3
[13] = test system: Pseudomonas aeruginosa; assay: Antibacterial activity against Pseudomonas aeruginosa 864 assessed as growth inhibition; format: functional; in short: as §3
[14] = test system: Pseudomonas aeruginosa; assay: Antibacterial activity against Pseudomonas aeruginosa 1062 assessed as growth inhibition; format: functional; in short: as §3
[15] = test system: Pseudomonas aeruginosa; assay: Antibacterial activity against Pseudomonas aeruginosa 1063 assessed as growth inhibition; format: functional; in short: as §3
[16] = test system: Pseudomonas aeruginosa; assay: Antibacterial activity against Pseudomonas aeruginosa 1106 assessed as growth inhibition; format: functional; in short: as §3

| SMILES | MIC [1] [µg/mL] | MIC [2] [µg/mL] | MIC [3] [µg/mL] | MIC [4] [µg/mL] | MIC [5] [µg/mL] | MIC [6] [µg/mL] | MIC [7] [µg/mL] | ED50 [8] [mg/kg] | MIC [9] [µg/mL] | MIC [10] [µg/mL] | MIC [11] [µg/mL] | MIC [12] [µg/mL] | MIC [13] [µg/mL] | MIC [14] [µg/mL] | MIC [15] [µg/mL] | MIC [16] [µg/mL] |
| --- | --- | --- | --- | --- | --- | --- | --- | --- | --- | --- | --- | --- | --- | --- | --- | --- |
| CC(=O)OCC1=C(C(=O)[O-])N2C(=O)[C@@H](NC(=O)C(NC(=O)CCCC(=O)[O-])c3ccccc3)[C@H]2SC1.[Na+].[Na+] (some centres undefined) | 6.3 | 50 | 25 | 25 | 100 | > 200 | > 200 | 100 |  |  |  |  |  |  |  |  |
| CC(=O)OCC1=C(C(=O)O)N2C(=O)[C@@H](NC(=O)C(NC(=O)CSCC(=O)O)c3ccccc3)[C@H]2SC1 (some centres undefined) | 3.1 (≈ 5.77 µM) | 12.5 (≈ 23.3 µM) | 6.3 (≈ 11.7 µM) | 6.3 (≈ 11.7 µM) | 25 (≈ 46.5 µM) | 12.5 (≈ 23.3 µM) | > 200 | 64 |  |  |  |  |  |  |  |  |
| CC(=O)OCC1=C(C(=O)[O-])N2C(=O)[C@@H](NC(=O)C(NC(=O)COCC(=O)[O-])c3ccccc3)[C@H]2SC1.[Na+].[Na+] (some centres undefined) | 3.1 | 6.3 | 3.1 | 12.5 | 12.5 | 12.5 | > 200 | 21.5 |  |  |  |  |  |  |  |  |
| CC(=O)OCC1=C(C(=O)[O-])N2C(=O)[C@@H](NC(=O)C(NC(=O)C3CCC(C(=O)[O-])O3)c3ccccc3)[C@H]2SC1.[Na+].[Na+] (some centres undefined) | 6.3 | 12.5 | 6.3 | 12.5 | 25 | 50 | 200 | 140 |  |  |  |  |  |  |  |  |
| Cn1nnnc1SCC1=C(C(=O)[O-])N2C(=O)[C@@H](NC(=O)C(NC(=O)CCCC(=O)[O-])c3ccccc3)[C@H]2SC1.[Na+].[Na+] (some centres undefined) | 3.1 | 12.5 | 6.3 | 6.3 | 25 | 12.5 | > 200 | 100 | > 500 | > 500 | > 500 | > 500 | > 500 | > 500 | > 500 | > 500 |
| Cn1nnnc1SCC1=C(C(=O)[O-])N2C(=O)[C@@H](NC(=O)C(NC(=O)CSCC(=O)[O-])c3ccccc3)[C@H]2SC1.[Na+].[Na+] (some centres undefined) | 3.1 | 6.3 | 3.1 | 3.1 | 3.1 | 1.6 | > 200 | 50 | 500 | > 500 | 500 | > 500 | > 500 | 500 | > 500 | > 500 |
| Cn1nnnc1SCC1=C(C(=O)[O-])N2C(=O)[C@@H](NC(=O)C(NC(=O)COCC(=O)[O-])c3ccccc3)[C@H]2SC1.[Na+].[Na+] (some centres undefined) | 3.1 | 1.6 | 0.8 | 1.6 | 3.1 | 0.4 | 200 | 8.7 | 125 | 250 | 125 | 125 | 500 | 250 | 500 | 500 |
| Cn1nnnc1SCC1=C(C(=O)O)N2C(=O)[C@@H](NC(=O)C(N)c3ccccc3)[C@H]2SC1 (some centres undefined) | 3.1 (≈ 6.72 µM) | 3.1 (≈ 6.72 µM) | 1.6 (≈ 3.47 µM) | 1.6 (≈ 3.47 µM) | 1.6 (≈ 3.47 µM) | 6.3 (≈ 13.7 µM) | > 200 | 1.4 |  |  |  |  |  |  |  |  |
| CC(=O)OCC1=C(C(=O)[O-])N2C(=O)[C@@H](NC(=O)C(NC(=O)[C@H]3C[C@H]3C(=O)[O-])c3ccccc3)[C@H]2SC1.[Na+].[Na+] (mixture of isomers) | 6.3 | 12.5 | 3.1 | 6.3 | 12.5 | 12.5 | > 200 | 25 |  |  |  |  |  |  |  |  |
| CC(=O)OCC1=C(C(=O)[O-])N2C(=O)[C@@H](NC(=O)C(NC(=O)C3CO3)c3ccccc3)[C@H]2SC1.[Na+] (mixture of isomers) | 1.6 | 25 | 12.5 | 12.5 | 25 | 25 | > 200 | 100 |  |  |  |  |  |  |  |  |
